In ChEMBL document CHEMBL1914454, “Novel N-linked aminopiperidine inhibitors of bacterial topoisomerase type II: broad-spectrum antibacterial agents with reduced hERG activity” (J Med Chem, 2011):

Experiments:
[1] = system: Mus musculus; assay: AUC (infinity) in Staphylococcus aureus ARC516 infected in CD1 mouse neutropenic thigh infection model at 20 mg/kg, ip qd by LC-MS/MS analysis; assay type: ADME, organism-based; set-up: time infinity, dose 20 mg/kg, route intraperitoneal; conditions: in vivo
In short: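 Exposure in neutropenic CD-1 mice thigh-infected with S. aureus ARC516 (target 5 × 10⁵ cfu/thigh), dosed ip once daily from 2 h post-infection. Groups of three killed at timed intervals; blood taken by cardiac puncture. Plasma drug measured by LC-MS/MS; parameters from a noncompartmental model.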

[2] = system: Staphylococcus aureus; assay: Antibacterial activity against Staphylococcus aureus ARC516 infected in CD1 mouse neutropenic thigh infection model assessed as 1 log reduction in colony forming unit per […] at 20 mg/kg, ip qd administered 2 hrs post-infection measured 24 hrs post-treatment relative to vehicle treated control; assay type: functional; conditions: route intraperitoneal
In short: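 Mice rendered neutropenic with ip cyclophosphamide (150 mg/kg 4 days and 100 mg/kg 1 day before infection), then infected with MSSA ARC516 at a target 5 × 10⁵ cfu/thigh. Groups of five dosed ip once daily from 2 h post-infection; vehicle group of five. At 24 h after treatment start, thighs homogenized and plated on tryptic soy agar, 37 °C overnight, cfu counted.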

## C[C@H]1COc2c(N3CCN(C)CC3)c(F)cc3c(=O)c(C(=O)O)cn1c23.C[C@H]1COc2c(N3CCN(C)CC3)c(F)cc3c(=O)c(C(=O)O)cn1c23.O [LEVOFLOXACIN]
[1]
  AUC: 2.5 µg/h/mL
[2]
  FC: 1.46
